In ChEMBL document CHEMBL4270555, “Synthesis and biological evaluation of magnolol derivatives as melatonergic receptor agonists with potential use in depression” (Eur J Med Chem, 2018):
The source made the active and inactive calls. The rule behind the calls is not given here.

Assays:
[1] = target: Melatonin receptor type 1A (Homo sapiens, UniProt P48039); assay: Agonist activity at human MT1 receptor expressed in HEK293 cells at 1 mM after 24 hrs by Fluo-8 dye-based calcium assay relative to control; type: functional, cell-based
Sequence of Melatonin receptor type 1A (P48039 whole entry): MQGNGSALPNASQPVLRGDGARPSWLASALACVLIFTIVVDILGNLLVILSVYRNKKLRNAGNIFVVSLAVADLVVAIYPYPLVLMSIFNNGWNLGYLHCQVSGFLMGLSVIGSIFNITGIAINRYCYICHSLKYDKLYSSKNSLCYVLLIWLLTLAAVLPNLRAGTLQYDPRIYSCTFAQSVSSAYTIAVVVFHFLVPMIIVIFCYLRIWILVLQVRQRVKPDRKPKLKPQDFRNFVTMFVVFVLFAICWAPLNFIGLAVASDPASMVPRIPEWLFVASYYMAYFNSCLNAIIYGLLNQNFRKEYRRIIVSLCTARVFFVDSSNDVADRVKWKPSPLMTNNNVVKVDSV
Procedure, shortened: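 Fluo-8 calcium assay in HEK293 cells stably expressing human MT1 or MT2, seeded 4×10^4/well and incubated 24 h. Compounds tested at 1.00 mM, agomelatine positive control at 3.33 µM; fluorescence at ex 485/em 525 nm. Agonism expressed as mean ± SD, n = 3.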

Mus musculus [2] = assay: Increase in 5-hydroxyindole-3-acetic acid level in Kunming mouse hippocampus at 40 mg/kg, po treated for 7 days by HPLC-ECD analysis; type: functional, organism-based
Procedure, shortened: (§1)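 Male Kunming mice (18–20 g) given vehicle or 40 mg/kg for 7 days, then killed by cervical dislocation. Frontal cortex, hippocampus, striatum, hypothalamus and thalamus dissected on ice, homogenized in ice-cold 0.2 M perchloric acid with 0.1 mM EDTA, centrifuged 15,000 rpm, 20 min, 4 °C. Supernatant analysed by HPLC-ECD at +0.50 V; phosphate/octanesulfonate mobile phase pH 3.0 with 12% methanol. Levels in ng/g, mean ± SEM.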

Mus musculus [3] = assay: Increase in ratio of 3,4-dihydroxyphenylacetic acid and 4-hydroxy-3-methoxyphenylacetic acid to dopamine level in Kunming mouse hypothalamus at 40 mg/kg, po treated for 7 days by HPLC-ECD analysis; type: functional, organism-based; procedure, shortened: as §1
[4] = Drug metabolism in Sprague-Dawley rat plasma assessed as (2S,3S,4S,5R,6S)-3,4,5-trihydroxy-6-(5-(1-hydroxyallyl)-5'-(1-hydroxypropyl)-2'-((2S,3R,4S,5S,6R)-3,4,5-trihydroxy-6-(hydroxymethyl)tetrahydro-2H-pyran-2-yloxy)biphenyl-2-yloxy)tetrahydro-2H-pyran-2-carboxylic acid formation at 100 mg/kg, po by UPLC-IT-TOF-MS analysis; type: ADME, organism-based; details: in vivo
Procedure, shortened: (§2)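 Rats (n = 6) housed in metabolic cages received 100.0 mg/kg orally; controls received 0.5% CMC-Na. Plasma, urine and faeces were collected and analyzed by LC-IT-TOF-MS on a C18 column at 30 °C. Gradient 5–100% acetonitrile with 0.05% formic acid over 18 min at 0.2 mL/min; positive and negative ion MS/MS.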

[5] = Drug metabolism in Sprague-Dawley rat feces assessed as 5'-(1-hydroxyallyl)-5-(1-hydroxypropyl)-2'-((2S,3R,4S,5S,6R)-3,4,5-trihydroxy-6-(hydroxymethyl)tetrahydro-2H-pyran-2-yloxy)biphenyl-2-yl hydrogen sulfate formation at 100 mg/kg, po by UPLC-IT-TOF-MS analysis; type: ADME, organism-based; details: in vivo; procedure, shortened: as §2
[6] = Drug metabolism in Sprague-Dawley rat feces assessed as 2'-hydroxy-5'-(1-hydroxyallyl)-5-propylbiphenyl-2-yl hydrogen sulfate formation at 100 mg/kg, po by UPLC-IT-TOF-MS analysis; type: ADME, organism-based; details: in vivo; procedure, shortened: as §2
[7] = Drug metabolism in Sprague-Dawley rat plasma assessed as 5,5'-diallyl-2'-((2S,3R,4S,5S,6R)-3,4,5-trihydroxy-6-(hydroxymethyl)tetrahydro-2H-pyran-2-yloxy)biphenyl-2-yl hydrogen sulfate formation at 100 mg/kg, po by UPLC-IT-TOF-MS analysis; type: ADME, organism-based; details: in vivo
Procedure, shortened: (§3)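 Male/unspecified SD rats (n = 6) housed individually in metabolic cages, dosed orally at 100.0 mg/kg; controls given 0.5% CMC-Na orally. Plasma, urine and faeces collected. LC-IT-TOF-MS on C18 column at 30 °C, formic acid (0.05%) water/acetonitrile gradient 5–100% B over 18 min, 0.2 mL/min; positive and negative ion modes with automatic MS/MS.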

[8] = Drug metabolism in Sprague-Dawley rat feces assessed as (2S,3S,4S,5R,6S)-3,4,5-trihydroxy-6-(5-(1-hydroxyallyl)-5'-(2-hydroxypropyl)-2'-methoxybiphenyl-2-yloxy)tetrahydro-2H-pyran-2-carboxylic acid formation at 100 mg/kg, po by UPLC-IT-TOF-MS analysis; type: ADME, organism-based; details: in vivo; procedure, shortened: as §2
[9] = Drug metabolism in Sprague-Dawley rat urine assessed as 1-(2'-hydroxy-5'-(1-hydroxyallyl)-6-((2S,3R,4S,5S,6R)-3,4,5-trihydroxy-6-(hydroxymethyl)tetrahydro-2H-pyran-2-yloxy)biphenyl-3-yl)prop-2-en-1-one formation at 100 mg/kg, po by UPLC-IT-TOF-MS analysis; type: ADME, organism-based; details: in vivo; procedure, shortened: as §3
[10] = Drug metabolism in Sprague-Dawley rat urine assessed as (2S,3S,4S,5R,6S)-6-(5,5'-diallyl-2'-methoxybiphenyl-2-yloxy)-3,4,5-trihydroxytetrahydro-2H-pyran-2-carboxylic acid formation at 100 mg/kg, po by UPLC-IT-TOF-MS analysis; type: ADME, organism-based; details: in vivo; procedure, shortened: as §3
Rattus norvegicus [11] = assay: Toxicity in Sprague-Dawley rat assessed as change in sensory nervous system responses at 2000 mg/kg, po measured continuously for first 4 hrs followed by measured every hour for next 24 hrs and at 6 hrs intervals for following 48 hrs post dose; type: organism-based; details: in vivo
Procedure, shortened: (§4)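 Followed OECD 425 in adult SD rats (180–220 g), three groups of six. Vehicle control received 0.5% CMC-Na orally; separate male and female groups received 2000 mg/kg orally. Endpoints observed: behaviour, breathing, cutaneous effects, sensory nervous system responses, gastrointestinal effects and deaths.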

Rattus norvegicus [12] = assay: Toxicity in Sprague-Dawley rat assessed as change in gastrointestinal effects at 2000 mg/kg, po measured continuously for first 4 hrs followed by measured every hour for next 24 hrs and at 6 hrs intervals for following 48 hrs post dose; type: organism-based; details: in vivo; procedure, shortened: as §4

With C=CCc1ccc(O)c(-c2cc(CC=C)ccc2O[C@@H]2O[C@H](CO)[C@@H](O)[C@H](O)[C@H]2O)c1 the Activity [1] was 108%, the Activity (Mus musculus [2]) was “Active” and the Activity (Mus musculus [3]) was “Active”. For the same compound, the Drug metabolism [4] was “Metabolite_Notdetected”, the Drug metabolism [5] was “Metabolite_Notdetected” and the Drug metabolism [6] was “Metabolite_Detected”. For the same compound, the Drug metabolism [7] was “Metabolite_Notdetected”, the Drug metabolism [8] was “Metabolite_Notdetected” and the Drug metabolism [9] was “Metabolite_Detected”. The Drug metabolism [10] was “Metabolite_Detected”, the Activity (Rattus norvegicus [11]) was “Non-Toxic” and the Activity (Rattus norvegicus [12]) was “Non-Toxic”.
